ChEMBL document CHEMBL4339243, “Molecular Networking Reveals the Chemical Diversity of Selaginellin Derivatives, Natural Phosphodiesterase-4 Inhibitors from Selaginella tamariscina” (J Nat Prod, 2019)

Each molecule was assayed against T1, 3',5'-cyclic-AMP phosphodiesterase 4D (Homo sapiens, UniProt Q08499) (assay: Inhibition of human PDE4D2 catalytic domain (86 to 413 residues) expressed in Escherichia coli strain BL21 using [3H]cAMP as substrate after 15 mins by liquid scintillation counter analysis).
T1 sequence (Q08499 whole entry, the tested form may be a part): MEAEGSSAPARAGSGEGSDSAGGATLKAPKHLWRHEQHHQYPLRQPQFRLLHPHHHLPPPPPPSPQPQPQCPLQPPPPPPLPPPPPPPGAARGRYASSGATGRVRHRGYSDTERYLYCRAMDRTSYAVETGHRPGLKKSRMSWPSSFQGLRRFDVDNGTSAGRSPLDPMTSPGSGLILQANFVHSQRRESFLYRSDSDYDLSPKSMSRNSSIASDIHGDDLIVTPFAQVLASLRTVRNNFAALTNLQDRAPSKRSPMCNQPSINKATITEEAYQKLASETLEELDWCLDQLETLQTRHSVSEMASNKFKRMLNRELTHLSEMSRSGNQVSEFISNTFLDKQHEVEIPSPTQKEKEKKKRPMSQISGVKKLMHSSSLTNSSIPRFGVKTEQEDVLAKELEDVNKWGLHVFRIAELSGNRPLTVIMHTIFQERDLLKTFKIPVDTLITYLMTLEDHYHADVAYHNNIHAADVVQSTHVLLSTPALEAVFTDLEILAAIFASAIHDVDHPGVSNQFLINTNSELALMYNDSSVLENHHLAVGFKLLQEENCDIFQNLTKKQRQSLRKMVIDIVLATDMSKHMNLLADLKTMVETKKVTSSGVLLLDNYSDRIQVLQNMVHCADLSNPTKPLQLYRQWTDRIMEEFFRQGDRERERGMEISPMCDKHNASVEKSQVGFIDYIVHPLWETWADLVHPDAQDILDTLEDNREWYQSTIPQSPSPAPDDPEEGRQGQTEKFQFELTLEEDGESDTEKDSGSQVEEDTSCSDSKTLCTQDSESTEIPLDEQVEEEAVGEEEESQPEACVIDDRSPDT

IC50 | SMILES
1 µM | O=C1C=CC(=C(c2ccc(O)cc2)c2c(-c3ccc(O)cc3)ccc(CO)c2C#Cc2ccc(O)cc2)C=C1
0.2 µM | OCc1ccc2c(c1C#Cc1ccc(O)cc1)C(c1ccc(O)cc1)(c1ccc(O)cc1)c1cc(O)ccc1-2
0.09 µM | COc1ccc(C2(c3ccc(OC)cc3)c3cc(O)ccc3-c3cccc(C#Cc4ccc(O)cc4)c32)cc1
0.01 µM | COc1ccc(C2(c3ccc(OC)cc3)c3cc(O)ccc3-c3ccc(C=O)c(C#Cc4ccc(O)cc4)c32)cc1
1.2 µM | Oc1ccc(C#Cc2ccc(O)c3c2C(c2ccc(O)cc2)(c2ccc(O)cc2)c2cc(O)ccc2-3)cc1

The molecules below were run against T1, 3',5'-cyclic-AMP phosphodiesterase 4D (assay: Inhibition of PDE4D2 (unknown origin) by preincubated for 30 mins before substrate addition and measured after 60 mins by IMAP TR-FRET phosphodiesterase evaluation assay).
Summary of the method: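 Purchased PDE4D2 at 5.0 pg/μL in IMAP buffer (10 mM Tris pH 7.2, 10 mM MgCl2, 0.05% NaN3, 1 mM DTT, 0.1% phosphate-free BSA). Compound or vehicle preincubated 30 min at RT, then FAM-cAMP added (200 nM final), 60 min at RT. Stopped with IMAP Tb binding reagent, 60 min at RT, fluorescence read. IC50 by four-parameter nonlinear fit, three independent replicates.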

IC50 | SMILES
2.8 µM | COCc1ccc2c(c1C#Cc1ccc(O)cc1)C(c1ccc(OC)cc1)(c1ccc(OC)cc1)c1cc(O)ccc1-2
32.1 µM | COc1ccc([C@@]2(c3ccc(O)cc3)c3cc(O)ccc3-c3ccc(CO)c(C#Cc4ccc(O)cc4)c32)cc1
5.4 µM | COc1ccc(C2(c3ccc(OC)cc3)c3cc(O)ccc3-c3ccc(CO)c(C#Cc4ccc(O)cc4)c32)cc1
> 30 µM | COc1ccc(-c2c3ccc(OC)cc3c3c4c(ccc(-c5ccc(O)cc5)c24)[C@@H](c2ccc(O)cc2)OC3=O)cc1
23.2 µM | COCc1ccc2c(c1C#Cc1ccc(O)cc1)C(c1ccc(O)cc1)(c1ccc(O)cc1)c1cc(O)ccc1-2
19.5 µM | COc1ccc([C@@]2(c3ccc(O)cc3)c3cc(O)ccc3-c3ccc(C)c(C#Cc4ccc(O)cc4)c32)cc1
33.8 µM | COCc1ccc2c(c1C#Cc1ccc(O)cc1)[C@](c1ccc(O)cc1)(c1ccc(OC)cc1)c1cc(O)ccc1-2
13.7 µM | COc1ccc(-c2c3ccc(OC)cc3c3c4c(ccc(-c5ccc(O)cc5)c24)C(=O)O[C@H]3c2ccc(O)cc2)cc1
24.6 µM | COc1ccc(C2(c3ccc(OC)cc3)c3cc(O)ccc3-c3ccc(C)c(C#Cc4ccc(O)cc4)c32)cc1
29.5 µM | COCc1cc(O)c2c(c1C#Cc1ccc(O)cc1)C(c1ccc(O)cc1)(c1ccc(O)cc1)c1cc(O)ccc1-2
